Reference: ChEMBL document CHEMBL1157267, “Polyphenolic constituents of Actaea racemosa” (J Nat Prod, 2006)

Experiments:
Type in all cases: functional
[1] = test system: MCF7; assay: Stimulation of cell proliferation in human MCF7 cells assessed as cell viability at 16.8 uM after 4 days relative to control
Outline: (§1)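 MCF-7 cells grown in DMEM with 10% FBS at 37 °C and 5% CO2. Before seeding they were passaged at least twice in phenol red-free DMEM with 2 mM L-glutamine and 5% charcoal-stripped serum, then washed twice with PBS. Cells were seeded at 2 × 10^4 per well, allowed 24 h to attach, then given fresh medium with compound. After 4 days attached viable cells were Coulter-counted relative to untreated cells.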

[2] = test system: MCF7; assay: Stimulation of cell proliferation in human MCF7 cells assessed as cell viability at 3.7 nM after 4 days relative to control; outline: as §1
[3] = test system: Radical scavenging activity; assay: Antioxidant activity assessed as DPPH free radical scavenging activity
Outline: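 DPPH free-radical scavenging assay run on purified isolates with 400 µM DPPH. IC50 (µM) reported as the concentration giving half-maximal radical scavenging.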

[4] = test system: MCF7; assay: Stimulation of cell proliferation in human MCF7 cells assessed as cell viability at 14 uM after 4 days relative to control; outline: as §1
[5] = test system: MCF7; assay: Cytotoxicity against human MCF7 cells at 30 uM; settings: read-out: GI; outline: as §1
[6] = test system: MCF7; assay: Stimulation of cell proliferation in human MCF7 cells assessed as cell viability at 10 uM after 4 days relative to control; outline: as §1

Row | IC50 [3] | SMILES | further results
1 | – | O=C1OC[C@H](Cc2cccc(O)c2)[C@H]1Cc1cccc(O)c1 [ENTEROLACTONE] | fold change (FC) [1]: 1.84
2 | – | C[C@]12CC[C@@H]3c4ccc(O)cc4CC[C@H]3[C@@H]1CC[C@@H]2O [ESTRADIOL] | fold change (FC) [2]: 3.6
3 | 23 µM | O=C(/C=C/c1ccc(O)c(O)c1)O[C@H](C(=O)O)[C@](O)(Cc1ccc(O)c(O)c1)C(=O)O [FUKINOLIC ACID] | –
4 | 12 µM | COc1cc(/C=C/C(=O)O[C@H](C(=O)O)[C@](O)(Cc2ccc(O)c(O)c2)C(=O)O)ccc1O [CIMICIFUGIC ACID A] | –
5 | 26 µM | O=C1OCC(O)(C(=O)c2ccc(O)c(O)c2)/C1=C\c1ccc(O)c(O)c1 (stereo unspecified) [ACTAEALACTONE] | fold change (FC) [4]: 1.24
6 | 21 µM | COc1ccc(/C=C/C(=O)O[C@H](C(=O)O)[C@](O)(Cc2ccc(O)c(O)c2)C(=O)O)cc1O [CIMICIFUGIC ACID B] | –
7 | 37 µM | COc1ccc(/C=C/C(=O)O[C@H](C(=O)O)[C@](O)(Cc2ccc(O)c(O)c2)C(=O)O)cc1OC [CIMICIFUGIC ACID G] | inhibition of growth at 30 µM [5]: 32%; fold change (FC) [6]: 1.14

Row | SMILES | IC50 [3] | further results
8 | O=C(O)c1cc(O)c(O)c(O)c1 [GALLIC ACID] | 29.9 µM | –
